Env fusion inh: HIV envelope-mediated fusion inhibition; HeLa-JRFL Env/CEM21 cell fusion, luciferase; inhibition, % at 12.3 µM; 360,000 compounds, 1.1% hits; AID 651610;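 active = mean replicate inhibition score of at least 50 and every replicate individually at or above 50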
FN deposition inh: fibronectin deposition inhibition | AH1F fibroblasts, Alexa488-fibronectin deposition fluorescence, overnight | inhibition, % at 12.6 µM | 350,000 compounds, 0.086% hits | AID 743247;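 active = mean inhibition across replicates of 30% or more, regardless of how many single replicates reach that level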
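Material: AH1F fibroblast monolayer depositing Alexa488-labelled fibronectin into matrix | Input: 10000 AH1F cells/well | Medium: DMEM plus 2% serum, read in PBS | Reagent: Alexa488-fibronectin, 24 nM final in well | Compound dosing: One dose per compound, pinned | Schedule: 1 h adhesion, overnight exposure | Measured by: Fluorescence at 485 nm excitation, 525 nm emission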
miR122 inh: inhibitors of miR-122 in Huh7 cells; Huh7 miR-122 Renilla luciferase sensor, 48 h; neutral wells = 0, positive control = 100; activation (reporter increase), % at 12.5 µM; 340,000 compounds, 0.3% hits; AID 602342;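 active = mean replicate activation score at least 90 and every replicate individually at or above 90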;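 also: higher luciferase means less miR-122 activity so hits act as miR-122 inhibitors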
S100A4 inh HTS: inhibitors of human S100A4 binding to myosin IIA peptide; 360,000 compounds, 0.14% hits; S100A4/TAMRA-MyoIIA peptide fluorescence polarization; inhibition, % at 10.7 µM;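 active = mean inhibition of at least 70% across replicates, with every replicate also reaching that level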
Target sequence (P26447 whole entry, looked up): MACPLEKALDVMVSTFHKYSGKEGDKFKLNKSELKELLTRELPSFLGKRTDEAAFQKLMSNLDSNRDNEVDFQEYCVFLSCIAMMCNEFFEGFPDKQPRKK
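Material: human S100A4 monomer with TAMRA-labelled myosin IIA peptide; buffer or medium: HEPES pH 7.2 with CaCl2, KCl, NaCl, DTT, Triton; compound dosing: one concentration per compound; schedule: 5 min incubation before reading; benchmarks: neutral control DMSO, positive control TFP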
Vif inh: inhibitors of HIV Vif; HEK293T cells, Vif self-association by quenched fluorescence, imaging, 24 h; inhibition, % at 7.49 µM; 340,000 compounds, 0.35% hits; in the data active = inhibition above about 50%, passing the limit was not always enough
Ecoli rRNA inh: inhibitors of bacterial rRNA selective over humanized ribosomes | E. coli WT GFP vs humanized-ribosome RFP mutants, fluorescence, 24 h; active compounds read low; DMSO median 0, no signal -100 | GFP signal change (wild-type ribosome), % (concentration not given with the values) | 350,000 compounds, 1.6% hits | AID 720706;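 active = significant combined selectivity score with lowered wild-type GFP, culture density cut under 30%, mutant RFP and density less affected; inactive = any of these conditions unmet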
Of the large screens only hits and unclear results are named; the others gave an inactive call; ! = not active in a repeat; [ ] = another dose, or the depositor's remark. Only some compounds are listed: those with a hit (about 2.6% of all), similar ones and a draw of the others.

Cc1cccc(N(CC(O)CON=C2c3ccccc3-c3ccccc32)S(C)(=O)=O)c1 (stereo unspecified)	Env fusion inh 65 (no result: S100A4 inh HTS, Ecoli rRNA inh)
CCCC(=O)NC(c1ccc(OC)cc1)c1c(O)ccc2ccccc12 (stereo unspecified)	Ecoli rRNA inh -27.1 (no result: miR122 inh)
C[C@H]1CN([C@@H](C)CO)C(=O)c2cc(NC(=O)c3ccncc3)ccc2O[C@H]1CN(C)Cc1ccc2c(c1)OCO2	none (no result: FN deposition inh, S100A4 inh HTS, Vif inh)
Cc1ccc(S(=O)(=O)NCC[C@@H]2CC[C@@H](NC(=O)c3cnccn3)[C@H](CO)O2)cc1	miR122 inh 101[16.7 µM] (no result: FN deposition inh, Vif inh)
COc1ccccc1C(=O)N1CC(=O)Nc2ccc(C)cc2C1c1ccc(F)cc1 (stereo unspecified)	none
Cc1sc2ncnc(Sc3ccccc3C(=O)Nc3ccc(Br)cc3)c2c1C	none (no result: Ecoli rRNA inh)
CCCSc1ccc2nc(NC(=O)OC)[nH]c2c1	Vif inh 160 (no result: Ecoli rRNA inh)
COc1ccccc1N1CCN(C(=O)CCc2nnc3ccc(N4CCC(C)CC4)nn23)CC1	Ecoli rRNA inh -23.0
COc1cc(C)ccc1OCCOCCOc1cccc2ccc(C)nc12	Ecoli rRNA inh -32
CC1(Oc2ccc3ccccc3c2)CCN(Cc2cccn2-c2nccs2)C1 (stereo unspecified)	Env fusion inh 70.2 (no result: miR122 inh)
Cc1cc(C)c(S(=O)(=O)NCCOc2ccccc2)c(C)c1-n1cnnn1	Ecoli rRNA inh -18 (no result: FN deposition inh)
COc1ccc(S(=O)(=O)Nc2ccc3c(c2)C(=O)N([C@H](C)CO)C[C@H](C)[C@H](CN(C)Cc2ccccc2)OCCCC[C@@H](C)O3)cc1	none (no result: S100A4 inh HTS, Vif inh)
COc1ccc(/C=C2\SC(=O)N(CCCC(=O)Nc3ccc(C(=O)O)cc3)C2=O)cc1	Env fusion inh 89
CCN(CC)c1ccc(NC(=O)CCCCCN2C(=O)c3ccccc3C2=O)cc1	none (no result: miR122 inh, S100A4 inh HTS, Ecoli rRNA inh)
C[C@@H]1CN([C@@H](C)CO)C(=O)c2cccc(NC(=O)c3ccncc3)c2O[C@@H]1CN(C)C	miR122 inh 112.0[16.7 µM] (no result: Env fusion inh, FN deposition inh, Vif inh)
Cc1onc(-c2ccccc2Cl)c1C(=O)O/N=C(\N)c1ccccc1	none
O=C(C[C@@H]1C=C[C@@H](NS(=O)(=O)c2cccc(F)c2)[C@H](CO)O1)N1CCCCC1	none (no result: miR122 inh, Vif inh)
C[C@H](CO)N1C[C@H](C)[C@@H](CN(C)Cc2ccc(C(F)(F)F)cc2)Oc2ccc(NC(=O)C3CC3)cc2CC1=O	none (no result: FN deposition inh, Vif inh)
Cc1cc(Br)c(OCc2ccc(C(=O)N/N=C/c3ccc[nH]3)cc2)c(Br)c1	Env fusion inh 91.4
O=S(=O)(NCC[C@H]1CC[C@H](NS(=O)(=O)c2cccc(Cl)c2)[C@@H](CO)O1)c1cccc(F)c1	none (no result: miR122 inh, Vif inh)
COc1ccc(OC)c(/C(O)=C/C(=O)C(=O)Nc2cc(C)ccc2OC)c1	Vif inh 61.0 (no result: S100A4 inh HTS, Ecoli rRNA inh)
COc1ccc(C(=O)O/N=C(\N)c2ccccn2)cc1	Env fusion inh 69.6
COc1ccc(-c2coc3c(C(=O)NCCc4ccccc4)cccc23)c(C)c1	Env fusion inh 55.1
COCC(=O)N(C)C[C@H]1Oc2cc(C3=CCCCC3)ccc2S(=O)(=O)N([C@H](C)CO)C[C@@H]1C	none (no result: FN deposition inh, Vif inh)
Cc1ccc(C2=CC(C)(c3ccc(C)cc3)Nc3nc(C(F)(F)F)nn32)cc1 (stereo unspecified)	none
O=C(N/N=C/c1ccc(Cl)s1)C(O)c1ccccc1 (stereo unspecified)	miR122 inh 123
CCCNC(=O)C[C@H]1CC[C@@H]2[C@@H](COc3ccc(NC(=O)c4cccc(C(F)(F)F)c4)cc3C(=O)N2C)O1	Env fusion inh 64.9[16.7 µM] (no result: Vif inh)
C[C@H](CO)N1C[C@H](C)[C@@H](CN(C)C(=O)NC2CCCCC2)Oc2c(NC(=O)Cn3cnnn3)cccc2C1=O	none (no result: Env fusion inh, FN deposition inh, miR122 inh, S100A4 inh HTS, Vif inh)
O=C(CSc1nc2ccccc2c(=O)n1-c1ccccc1)NCc1ccco1	none (no result: Env fusion inh, FN deposition inh, S100A4 inh HTS, Ecoli rRNA inh)
CO[C@@H](CN(C)S(=O)(=O)c1ccc(Cl)cc1)[C@H](C)CN(C(=O)Nc1ccccc1F)[C@@H](C)CO	none (no result: Env fusion inh, miR122 inh, Vif inh)
CC(=O)N1C[C@@H]2C(c3ccc(Br)cc3)[C@H](C1)N2C(C)=O (stereo partly specified)	none (no result: Env fusion inh, miR122 inh, S100A4 inh HTS, Vif inh)
CNC[C@H]1Oc2ccc(NS(=O)(=O)c3c(C)noc3C)cc2CC(=O)N([C@H](C)CO)C[C@@H]1C	none (no result: Vif inh)
COc1ccc(NC(=O)CSCC(=O)Nc2ccc(C)c(S(=O)(=O)N3CCCCCC3)c2)cc1	Ecoli rRNA inh -35
COc1ccc(NC(=O)N[C@@H]2CC[C@H](CCNC(=O)c3cc(Cl)cc(Cl)c3)O[C@H]2CO)cc1	none (no result: FN deposition inh, miR122 inh, Vif inh)
C[C@H](CO)N1C[C@H](C)[C@H](CN(C)S(=O)(=O)c2ccc(C#N)cc2)Oc2ncc(/C=C/c3ccccc3)cc2C1=O	Env fusion inh 74[16.7 µM] (no result: FN deposition inh, Vif inh)
Cc1ccc(NC(=O)c2cccnc2)cc1S(=O)(=O)N(C)C	none (no result: miR122 inh)
C=CCn1c(SCC(=O)NCc2ccc3c(c2)OCO3)nc2scc(-c3ccccc3)c2c1=O	Env fusion inh 119 (no result: S100A4 inh HTS, Vif inh, Ecoli rRNA inh)
CCn1c(SCC(=O)NCCc2ccccc2)nc2c([nH]c3ccccc32)c1=O	Env fusion inh 67 (no result: Vif inh)
CCCNC(=O)C[C@@H]1CC[C@@H]2[C@@H](COc3ccc(NC(=O)c4cccc(C(F)(F)F)c4)cc3C(=O)N2C)O1	none (no result: Vif inh)
O=C(CCCn1c(=S)[nH]c2ccccc2c1=O)N1CCN(c2cccc(Cl)c2)CC1	Env fusion inh inconclusive, Vif inh 107.2 (no result: S100A4 inh HTS, Ecoli rRNA inh)
C[C@H]1CN([C@@H](C)CO)C(=O)c2cc(-c3cccc(C#N)c3)cnc2O[C@@H]1CN(C)Cc1cccnc1	S100A4 inh HTS 128 (no result: Env fusion inh, Vif inh)
C[C@@H]1CN([C@H](C)CO)C(=O)c2cccc(NC(=O)c3ccncc3)c2O[C@@H]1CN(C)CC1CCCCC1	none (no result: S100A4 inh HTS, Vif inh)
C[C@@H]1CCCCO[C@@H](CN(C)Cc2ccccc2)[C@H](C)CN([C@H](C)CO)C(=O)c2cc(NC(=O)c3ccncc3)ccc2O1	none (no result: Vif inh)
CC(C)c1ccc(NC(=S)NCc2cccs2)cc1	miR122 inh 102 (no result: S100A4 inh HTS, Ecoli rRNA inh)
CCCOP(=O)(c1ccc(N(C)C)cc1)C(O)c1c(Cl)cccc1Cl (stereo unspecified)	Env fusion inh 72.8
COc1ccc(OCc2cc(C(=O)N3CCN(C4CCCC4)CC3)no2)c(Cl)c1	Ecoli rRNA inh -29
CC(C)CCOP(=O)(c1ccc(N(C)C)cc1)C(O)c1c(Cl)cccc1Cl (stereo unspecified)	Env fusion inh 75.3
CCNC(=O)C[C@@H]1CC[C@H]2[C@@H](COc3ccc(NC(=O)Nc4ccccc4C)cc3C(=O)N2C)O1	none (no result: Vif inh)

Assay outcomes (PubChem BioAssay)
